Measured values published in the array DNA melting data of Ke et al. (doi:10.1101/2024.01.08.574731).

What was measured:
[1] = folding enthalpy; higher = less favourable; fluorescence melt of hairpins on a sequencing array, two-state fit; conditions: sodium 0.088 M
In short: (§1)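 Folding enthalpy and melting temperature come from bootstrapped two-state fits to Cy3 fluorescence of library hairpins carrying annealed Cy3 and quencher oligos on a sequenced MiSeq flow cell. Imaging was done in 50 mM Na-HEPES pH 8.0, 25 mM NaCl, stepping by 2.5 °C up to 60 °C, and signals were normalised to pre-quench Cy3 and to control constructs. Results of four replicates were combined by inverse variance, and fitted temperatures were raised by 9.35 °C to match UV melts.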

[2] = melting temperature; fluorescence melt of hairpins on a sequencing array, two-state fit, raised by 9.35 °C to match UV melts; conditions: sodium 0.088 M
In short: as §1

## GTACCGGGAAACTGGTAC (((((.(....).)))))
[1]
  folding enthalpy: -33.2 kcal/mol
[2]
  Tm: 51.4 °C

## GTAAGTGGAAACACTTGC (.(((((....))))).)
[1]
  folding enthalpy: -26.7 kcal/mol
[2]
  Tm: 45 °C

## GATCGTGGTACGATC ((((((...))))))
[1]
  folding enthalpy: -34.7 kcal/mol
[2]
  Tm: 58.2 °C

## GCGTTAGACGC ((((...))))
[1]
  folding enthalpy: -18.1 kcal/mol
[2]
  Tm: 51.3 °C

## GCACGGCCGAAAGGCTGC (((..(((....))))))
[1]
  folding enthalpy: -10 kcal/mol
[2]
  Tm: 45.1 °C

## GAGTGGGGAAACCCGCTC (((.(((....))).)))
[1]
  folding enthalpy: -35.8 kcal/mol
[2]
  Tm: 55.6 °C

## ATCAGGAAACTGAT (((((....)))))
[1]
  folding enthalpy: -16.5 kcal/mol
[2]
  Tm: 40.6 °C

## GTGTCTGGAAACAGACAC (((((((....)))))))
[1]
  folding enthalpy: -39.9 kcal/mol
[2]
  Tm: 66.5 °C

## GTCACGTCGAAAGACGAC (((..(((....))))))
[1]
  folding enthalpy: -9.85 kcal/mol
[2]
  Tm: 32.1 °C

## GCTGTTGGAAACAACGGC ((.((((....)))).))
[1]
  folding enthalpy: -39.8 kcal/mol
[2]
  Tm: 54.3 °C

## GCACTTGCGAAAGCATGC (((..(((....))))))
[1]
  folding enthalpy: -10.8 kcal/mol
[2]
  Tm: 38.6 °C

## GGCATACCGAAAGGTGCC (((..(((....))))))
[1]
  folding enthalpy: -39.5 kcal/mol
[2]
  Tm: 53.3 °C

## GGTTTCGAAAGAATTACC ((((((....)))..)))
[1]
  folding enthalpy: -14.2 kcal/mol
[2]
  Tm: 27.9 °C

## GCGGGAGCCGC ((((...))))
[1]
  folding enthalpy: -9.67 kcal/mol
[2]
  Tm: 54.9 °C

## GATCCCGGAGGGGATC ((((((....))))))
[1]
  folding enthalpy: -19.4 kcal/mol
[2]
  Tm: 65.8 °C

## GGTCTGCCGAAAGGCACC (((..(((....))))))
[1]
  folding enthalpy: -6.75 kcal/mol
[2]
  Tm: 28.8 °C

## GTTCACGAAAGTGGGAAC ((((((....)))..)))
[1]
  folding enthalpy: -13.3 kcal/mol
[2]
  Tm: 35.4 °C

## GCTATCGGAAACGATAAC (.(((((....))))).)
[1]
  folding enthalpy: -17.4 kcal/mol
[2]
  Tm: 34.5 °C

## GATCTCCAGCGAGATC ((((((....))))))
[1]
  folding enthalpy: -30.6 kcal/mol
[2]
  Tm: 50 °C

## GAGAGTGGAAACACCCTC (((.(((....))).)))
[1]
  folding enthalpy: -26.8 kcal/mol
[2]
  Tm: 36 °C

## GCACGCGAAAGCGACTGC ((((((....)))..)))
[1]
  folding enthalpy: -12.6 kcal/mol
[2]
  Tm: 43.8 °C

## GCTTAGCGAAAGCTTGGC ((..(((....)))..))
[1]
  folding enthalpy: -18.3 kcal/mol
[2]
  Tm: 47 °C

## GCAGATGGAAACGTCTGC (((((.(....).)))))
[1]
  folding enthalpy: -45.2 kcal/mol
[2]
  Tm: 53.2 °C

## GGCAATCGAAAGATGGCC (((.(((....))).)))
[1]
  folding enthalpy: -41.9 kcal/mol
[2]
  Tm: 57.8 °C

## CGTCGCGGAAACGCAACG (((.(((....))).)))
[1]
  folding enthalpy: -28.8 kcal/mol
[2]
  Tm: 50.5 °C

## GCAGCTGGAAACAGTTGC (((.(((....))).)))
[1]
  folding enthalpy: -51.6 kcal/mol
[2]
  Tm: 53.1 °C

## GTGCCAGAAATGGCAC ((((((....))))))
[1]
  folding enthalpy: -36.7 kcal/mol
[2]
  Tm: 67.8 °C

## GCTCCTCGAAAGAGCAGC (((.(((....))).)))
[1]
  folding enthalpy: -21.5 kcal/mol
[2]
  Tm: 40.6 °C

## GCCACGCGAAAGCGTAGC ((.((((....)))).))
[1]
  folding enthalpy: -16.9 kcal/mol
[2]
  Tm: 55.8 °C

## GCACCATCGAAAGATTGC (((..(((....))))))
[1]
  folding enthalpy: -20 kcal/mol
[2]
  Tm: 29.1 °C

## GATCGTAGACACGATC ((((((....))))))
[1]
  folding enthalpy: -39.8 kcal/mol
[2]
  Tm: 54.2 °C

## GATCACTCTAGTGATC ((((((....))))))
[1]
  folding enthalpy: -40.4 kcal/mol
[2]
  Tm: 59.9 °C

## GGTTCCGAAAGGATTACC ((((((....)))..)))
[1]
  folding enthalpy: -19.9 kcal/mol
[2]
  Tm: 34.6 °C

## TGGTAGAAATACCA (((((....)))))
[1]
  folding enthalpy: -12.8 kcal/mol
[2]
  Tm: 36.8 °C

## GCATGCGAAAGCATCTGC ((((((....)))..)))
[1]
  folding enthalpy: -13.4 kcal/mol
[2]
  Tm: 47 °C

## GTGGTGCGAAAGCAACAC (((.(((....))).)))
[1]
  folding enthalpy: -28.8 kcal/mol
[2]
  Tm: 68.9 °C

## GATGGAGGAAACTCCACC (.(((((....))))).)
[1]
  folding enthalpy: -16.3 kcal/mol
[2]
  Tm: 34.1 °C

## GAATGCCGAAAGGCTTC (((.(((....))))))
[1]
  folding enthalpy: -13.2 kcal/mol
[2]
  Tm: 43.6 °C

## GCGAGCCCTCGC ((((....))))
[1]
  folding enthalpy: -26 kcal/mol
[2]
  Tm: 55 °C

## GGGCGGACGAAAGTCCCC (((..(((....))))))
[1]
  folding enthalpy: -13.8 kcal/mol
[2]
  Tm: 50.6 °C

## CGACCGGAAACGGGGTCG ((((((....)))..)))
[1]
  folding enthalpy: -28.8 kcal/mol
[2]
  Tm: 48.6 °C

## GGGTTCGAAAGAACACCC ((((((....)))..)))
[1]
  folding enthalpy: -11.8 kcal/mol
[2]
  Tm: 55.1 °C

## GATCGGTTTGCCGATC ((((((....))))))
[1]
  folding enthalpy: -47.9 kcal/mol
[2]
  Tm: 61.6 °C

## GCACACCGAAAGGTCTGC (((.(((....))).)))
[1]
  folding enthalpy: -26.5 kcal/mol
[2]
  Tm: 47 °C

## GTAAGCGAAAGCTGGTAC ((((((....)))..)))
[1]
  folding enthalpy: -11 kcal/mol
[2]
  Tm: 32.3 °C

## GATTAAGGAAACTTAGTC ((.((((....)))).))
[1]
  folding enthalpy: -12.6 kcal/mol
[2]
  Tm: 28 °C
